Activity calls are given as the source filed them.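 The calls were made as follows, unless noted: active = viability at or under a set limit in both replicates, limit being median viability minus 3 SD (cut at about 48% in these data, passing the limit was not always enough); inconclusive = at or under the limit in just one replicate; inactive = at or above the limit in both replicates.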
Key:
[1] = Her2 expression decrease, cell viability multiplex – SKBR3 breast tumor cells, AlphaScreen, ATP viability, primary screen (AID 461;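 active = Her2 level under about 52% in both replicate screens, with viability over 70% of control, limit read from the data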;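 as to Her2 level: lower value means less Her2 protein in the cells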;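 as to viability: percent of carrier control wells set as 100% viability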); details: SKBR3 Her2 protein level, 18-24 h, measured here: SKBR3 viability, ATP luminescence, at 10 µM
[2] = target: Receptor tyrosine-protein kinase erbB-2 (Homo sapiens) (UniProt P04626); assay: as above; details: 18-24 h, at 10 µM, stronger effect = lower value
[3] = reduced viability of SK-BR-3 breast cancer cells – cell-based, 24 h, human, pilot screen (AID 572;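 active = viability at or below 10% of carrier control in both of two separate runs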;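 also: compound exposure lasted between 18 and 24 h rather than exactly 24 h; 100% = carrier-treated control wells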); details: SK-BR-3 viability, CellTiter-Glo luminescence, at 10 µM, stronger effect = lower value
[4] = HUVEC growth inhibition – cell-based, human, primary screen (AID 575;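 active = viability at or below 30% in both replicate assays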;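 also: 100% = median of untreated cell wells with 0.1% DMSO on each plate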); details: HUVEC proliferation, CellTiter-Glo luminescence, 72 h; at 10 µM; stronger effect = lower value
How it was run: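 Timing: 72 h treatment at 37 °C; material: HUVEC primary cells; technique: CellTiter-Glo luminescence measuring cellular ATP; controls: vehicle and MePR control wells; measure: percent of median DMSO-control luminescence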

[5] = H69AR cell proliferation blockers – human, duplicate replicates, primary screen (AID 580); details: H69AR lung tumor cells viability, ATP luminescence, 72 h; at 10 µM; stronger effect = lower value;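 also: 100% = mean luminescence of untreated wells and 0% = no signal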
[6] = MRP1 drug-resistance reversers in H69AR cells – cell-based, doxorubicin co-treatment, pilot screen (AID 601;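 active = viability loss from added drug above about 55%, and viability with drug at most 40%, in both replicates, limit read from the data, passing the limit was not always enough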); details: CellTiter-Glo, 72 h, at 10 µM; for differential viability (reversal): stronger effect = higher value
[7] = yeast transport mutant growth inhibition pilot in 384-well plates, post-Golgi transport modulator project (AID 636; in the data active = inhibition above about 31%); details: absorbance 615 nm, about 18 h, stronger effect = higher value
[8] = growth suppression of yeast trafficking mutant, preliminary HTS, modulators of trafficking downstream of Golgi apparatus project, 1536-format plate, OD 615 nm (AID 637; in the data active = inhibition above about 30%); details: yeast transport mutant growth, absorbance 615 nm, 18 h; stronger effect = higher value
[9] = H69AR cells + 2 uM doxorubicin, measured here: viability with 2 uM doxorubicin, stronger effect = lower value
[10] = H69AR cells, compound alone cytotoxicity

Chain of Receptor tyrosine-protein kinase erbB-2 (Homo sapiens) (P04626 whole entry, looked up): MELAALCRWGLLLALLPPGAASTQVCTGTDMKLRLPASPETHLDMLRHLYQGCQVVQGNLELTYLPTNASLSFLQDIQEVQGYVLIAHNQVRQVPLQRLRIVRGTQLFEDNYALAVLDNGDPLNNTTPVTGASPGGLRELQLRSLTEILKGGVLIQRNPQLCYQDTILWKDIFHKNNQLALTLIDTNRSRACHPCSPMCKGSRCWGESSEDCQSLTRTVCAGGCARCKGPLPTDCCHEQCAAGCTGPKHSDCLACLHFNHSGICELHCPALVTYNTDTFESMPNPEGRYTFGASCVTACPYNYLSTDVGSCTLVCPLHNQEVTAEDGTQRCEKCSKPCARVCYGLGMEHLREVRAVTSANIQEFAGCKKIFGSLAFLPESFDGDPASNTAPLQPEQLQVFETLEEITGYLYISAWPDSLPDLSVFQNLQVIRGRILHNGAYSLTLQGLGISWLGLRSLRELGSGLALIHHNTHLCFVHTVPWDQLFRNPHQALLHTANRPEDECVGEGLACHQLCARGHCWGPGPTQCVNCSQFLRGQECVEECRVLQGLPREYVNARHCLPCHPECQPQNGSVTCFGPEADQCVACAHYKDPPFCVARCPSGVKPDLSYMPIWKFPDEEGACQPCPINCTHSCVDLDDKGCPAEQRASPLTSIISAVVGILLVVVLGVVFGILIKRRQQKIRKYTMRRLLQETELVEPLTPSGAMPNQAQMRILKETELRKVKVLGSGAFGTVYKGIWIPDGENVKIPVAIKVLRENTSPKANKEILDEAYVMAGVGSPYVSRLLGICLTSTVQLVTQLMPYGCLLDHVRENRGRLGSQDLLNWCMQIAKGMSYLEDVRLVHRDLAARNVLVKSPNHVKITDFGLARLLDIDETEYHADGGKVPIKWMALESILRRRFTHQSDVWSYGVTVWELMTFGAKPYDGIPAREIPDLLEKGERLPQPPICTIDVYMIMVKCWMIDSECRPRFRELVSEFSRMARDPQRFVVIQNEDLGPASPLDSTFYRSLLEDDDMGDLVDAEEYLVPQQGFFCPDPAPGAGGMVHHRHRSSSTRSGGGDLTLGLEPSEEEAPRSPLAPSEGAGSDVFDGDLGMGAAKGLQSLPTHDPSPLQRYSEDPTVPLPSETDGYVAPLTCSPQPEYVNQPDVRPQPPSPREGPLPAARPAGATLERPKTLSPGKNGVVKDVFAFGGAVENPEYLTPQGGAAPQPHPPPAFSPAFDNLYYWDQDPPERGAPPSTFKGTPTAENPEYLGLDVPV

Row | SMILES | viability [1] | Her2 level [2] | viability [3] | viability [4] | viability [5] | differential viability (reversal) ([6]; H69AR cells + 2 uM doxorubicin) | viability [6, 9] | viability [6, 10] | inhibition [7] | inhibition [8]
1 | Cc1ccc2[nH]c3c(c2c1)CCc1cn[nH]c1-3 | 132% | 68% (inactive) | 132% (inactive) | 66.4% (inactive) | 38.4% (active) | -18.3% (inactive) | 56.7% | 38.4% | -0.8% (inactive) | -8.23% (inactive)
2 | COc1cc(S(=O)(=O)NC2CCCCC2)ccc1Cl | 94.5% | 84.5% (inactive) | 94.5% (inactive) | 82.3% (inactive) | 92.7% (inactive) | 7.43% (inactive) | 85.3% | 92.7% | -3.95% (inactive) | -2.7% (inactive)
3 | CCOc1ccc(-c2nnn(CCC(=O)O)n2)cc1OC | 95.5% | 84% (inactive) | 95.5% (inactive) | 104% (inactive) | 102% (inactive) | 12.1% (inactive) | 89.8% | 102% | -4.93% (inactive) | -0.16% (inactive)
4 | COc1ccc(Cc2nnc(NC(=O)Cc3cccs3)s2)cc1 | 104% | 112% (inactive) | 104% (inactive) | 103% (inactive) | 106% (inactive) | 5.58% (inactive) | 101% | 106% | 0.41% (inactive) | -4.29% (inactive)
5 | C=CCNS(=O)(=O)c1ccc2nsnc2c1 | 102% | 109% (inactive) | 102% (inactive) | 87.8% (inactive) | 100% (inactive) | -1.67% (inactive) | 102% | 100% | 0.27% (inactive) | -2.1% (inactive)
6 | CCc1nc(NCCCN2CCOCC2)c2oc3ccccc3c2n1 | 88% | 95% (inactive) | 88% (inactive) | 80.3% (inactive) | 89.1% (inactive) | 0.87% (inactive) | 88.2% | 89.1% | -0.13% (inactive) | 0.81% (inactive)
7 | CCCc1ccc(S(=O)(=O)NCCc2ccncc2)cc1 | 96% | 91.5% (inactive) | 96% (inactive) | 85.4% (inactive) | 106% (inactive) | 16.6% (inactive) | 89.6% | 106% | -4.19% (inactive) | -1.27% (inactive)
8 | CC(=O)OCC(=O)c1ccc2ccn(C(C)=O)c2c1 | 106% | 89% (inactive) | 106% (inactive) | 94.9% (inactive) | 90.5% (inactive) | -1.94% (inactive) | 92.5% | 90.5% | -5.33% (inactive) | 3.11% (inactive)
9 | Cc1cc(-c2ccccc2)nc2cc(C(=O)NCCCn3ccnc3)nn12 | 104% | 103% (inactive) | 104% (inactive) | 98.8% (inactive) | 88.2% (inactive) | 8.86% (inactive) | 79.3% | 88.2% | -6.13% (inactive) | -1.45% (inactive)
10 | O=C(CS(=O)CC(=O)Nc1cccc2c1CCCC2)Nc1ccc(F)cc1 (stereo not given) | 114% | 103% (inactive) | 114% (inactive) | 88.3% (inactive) | 102% (inactive) | 4.67% (inactive) | 97.8% | 102% | -6.93% (inactive) | 4.1% (inactive)
11 | O=C(Cn1cnc2c(nnn2Cc2ccccc2)c1=O)c1ccc(Cl)cc1 | 93.5% | 110% (inactive) | 93.5% (inactive) | 84.5% (inactive) | 97.1% (inactive) | 8.5% (inactive) | 88.6% | 97.1% | -3.46% (inactive) | -0.17% (inactive)
12 | OCCNCCCCOc1ccccc1F | 84.5% | 128% (inactive) | 84.5% (inactive) | 111% (inactive) | 102% (inactive) | 8.07% (inactive) | 94.3% | 102% | 2.69% (inactive) | -8.17% (inactive)
13 | CCOC(=O)N1CCN(C(=O)C2c3cc(OC)c(OC)cc3C(=O)N3CCc4ccccc4C23)CC1 (stereo not given) | 116% | 97% (inactive) | 116% (inactive) | 102% (inactive) | 95.7% (inactive) | -0.775% (inactive) | 96.4% | 95.7% | -6.4% (inactive) | 0.49% (inactive)
14 | Cc1ccc(S(=O)(=O)CCc2nnc(NC(=O)c3cnccn3)s2)cc1 | 97.5% | 87% (inactive) | 97.5% (inactive) | 116% (inactive) | 99.6% (inactive) | 1.94% (inactive) | 97.6% | 99.6% | -4.13% (inactive) | 3.93% (inactive)
15 | FC(F)(F)c1cccc(N2CCN(Cc3cccnc3)CC2)c1 | 90.5% | 99.5% (inactive) | 90.5% (inactive) | 101% (inactive) | 110% (inactive) | 25.3% (inactive) | 84.9% | 110% | -0.4% (inactive) | -1.61% (inactive)
16 | COC(=O)CN(c1ccc(C)c(Cl)c1)S(C)(=O)=O | 108% | 100% (inactive) | 108% (inactive) | 99.5% (inactive) | 101% (inactive) | 10.7% (inactive) | 90.5% | 101% | -2.27% (inactive) | -0.81% (inactive)

Reference: PubChem BioAssay
